Test results as given in ChEMBL document CHEMBL1121543, “Synthesis of selenium-75 labeled tertiary diamines: new brain imaging agents” (J Med Chem, 1980).

Experiments:
Rattus norvegicus [1] = assay: Organ distribution in rat liver 2 hr after intravenous injection; assay type: ADME, organism-based; settings: in vivo
Method in brief: (§1)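 Male Sprague-Dawley rats (220-300 g) given 0.2 mL Se-75 labeled compound (0.5-2.0 μCi) iv via femoral vein under light ether anesthesia; killed under ether by heart removal at set times; organs excised and counted in a well counter. Percent dose per organ from comparison with diluted aliquots of injected dose; blood and muscle totals assume 7% and 40% of body weight. Average of two or three rats, with range.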

Rattus norvegicus [2] = assay: Organ distribution in rat lung 2 minutes after intravenous injection; assay type: ADME, organism-based; settings: in vivo; method in brief: as §1
Rattus norvegicus [3] = assay: Organ distribution in rat heart 2 hr after intravenous injection; assay type: ADME, organism-based; settings: in vivo; method in brief: as §1
Rattus norvegicus [4] = assay: Organ distribution in rat blood 30 minutes after intravenous injection; assay type: ADME, organism-based; settings: in vivo, 0.5 h; method in brief: as §1
Rattus norvegicus [5] = assay: Organ distribution in rat kidney 2 minutes after intravenous injection; assay type: ADME, organism-based; settings: in vivo; method in brief: as §1
Rattus norvegicus [6] = assay: Organ distribution in rat blood 2 minutes after intravenous injection; assay type: ADME, organism-based; settings: in vivo; method in brief: as §1
Rattus norvegicus [7] = assay: Organ distribution in rat kidney 2 hr after intravenous injection; assay type: ADME, organism-based; settings: in vivo; method in brief: as §1
Rattus norvegicus [8] = assay: Organ distribution in rat lung 30 minutes after intravenous injection; assay type: ADME, organism-based; settings: in vivo, 0.5 h; method in brief: as §1
Rattus norvegicus [9] = assay: Organ distribution in rat kidney 30 minutes after intravenous injection; assay type: ADME, organism-based; settings: in vivo, 0.5 h; method in brief: as §1
Rattus norvegicus [10] = assay: Organ distribution in rat muscle 30 minutes after intravenous injection; assay type: ADME, organism-based, Muscle tissue; settings: in vivo, 0.5 h; method in brief: as §1
Rattus norvegicus [11] = assay: Organ distribution in rat muscle 2 hr after intravenous injection; assay type: ADME, organism-based, Muscle tissue; settings: in vivo; method in brief: as §1
Rattus norvegicus [12] = assay: Organ distribution in rat lung 2 hr after intravenous injection; assay type: ADME, organism-based; settings: in vivo; method in brief: as §1
Rattus norvegicus [13] = assay: Organ distribution in rat blood 2 hr after intravenous injection; assay type: ADME, organism-based; settings: in vivo; method in brief: as §1
Rattus norvegicus [14] = assay: Organ distribution in rat brain 30 minutes after intravenous injection; assay type: ADME, organism-based; settings: in vivo, 0.5 h; method in brief: as §1
Rattus norvegicus [15] = assay: Organ distribution in rat brain 2 hr after intravenous injection; assay type: ADME, organism-based; settings: in vivo; method in brief: as §1
Rattus norvegicus [16] = assay: Organ distribution in rat heart 2 minutes after intravenous injection; assay type: ADME, organism-based; settings: in vivo; method in brief: as §1
Rattus norvegicus [17] = assay: Organ distribution in rat liver 2 minutes after intravenous injection; assay type: ADME, organism-based; settings: in vivo; method in brief: as §1
Rattus norvegicus [18] = assay: Organ distribution in rat muscle 2 minutes after intravenous injection; assay type: ADME, organism-based, Muscle tissue; settings: in vivo; method in brief: as §1
Rattus norvegicus [19] = assay: Organ distribution in rat liver 30 minutes after intravenous injection; assay type: ADME, organism-based; settings: in vivo, 0.5 h; method in brief: as §1
Rattus norvegicus [20] = assay: Organ distribution in rat heart 30 minutes after intravenous injection; assay type: ADME, organism-based; settings: in vivo, 0.5 h; method in brief: as §1
Rattus norvegicus [21] = assay: Organ distribution in rat brain 2 minutes after intravenous injection; assay type: ADME, organism-based; settings: in vivo; method in brief: as §1
Rattus norvegicus [22] = assay: Organ distribution in rat blood 30 min after intravenous injection; assay type: ADME, organism-based; settings: in vivo, 0.5 h; method in brief: as §1

Structure (SMILES) | Dose/organ (Rattus norvegicus [1]) | Dose/organ (Rattus norvegicus [2]) | Dose/organ (Rattus norvegicus [3]) | Dose/organ (Rattus norvegicus [4]) | Dose/organ (Rattus norvegicus [5]) | Dose/organ (Rattus norvegicus [6]) | Dose/organ (Rattus norvegicus [7]) | Dose/organ (Rattus norvegicus [8]) | Dose/organ (Rattus norvegicus [9]) | Dose/organ (Rattus norvegicus [10]) | Dose/organ (Rattus norvegicus [11]) | Dose/organ (Rattus norvegicus [12]) | Dose/organ (Rattus norvegicus [13]) | Dose/organ (Rattus norvegicus [14]) | Dose/organ (Rattus norvegicus [15]) | Dose/organ (Rattus norvegicus [16]) | Dose/organ (Rattus norvegicus [17]) | Dose/organ (Rattus norvegicus [18]) | Dose/organ (Rattus norvegicus [19]) | Dose/organ (Rattus norvegicus [20]) | further results
C1CCN(CC[Se]CCN2CCCCC2)CC1 | 15.9% | 20% | 0.19% | 0.87% | 7.14% | 4.58% | 2.89% | 2.83% | 9.21% | 13.4% | 12% | 0.85% | 0.65% | 1.49% | 1.63% | 3.04% | 12% | 7.39% | 14.3% | 0.89% | Dose/organ (Rattus norvegicus [21]): 1.09%
C1CN(CC[Se]CCN2CCOCC2)CCO1 | 21.7% | 2.77% | 0.18% | 2.82% | 9.89% | 3.13% | 3.42% | 1.79% | 4.03% | 14.4% | 17.7% | 0.94% | 2.46% | 1.53% | 0.56% | 0.45% | 18.3% | 10.5% | 23.2% | 0.22% | Dose/organ (Rattus norvegicus [21]): 3.19%
CC(C)N(CC[Se]CCN(C(C)C)C(C)C)C(C)C | 13.1% | 11.2% | 0.3% | 1.17% | 11.4% | 2.96% | 2.28% | 3.44% | 6.19% | 14.2% | 15% | 1.11% | 1.04% | 0.33% | 0.35% | 2.35% | 11.9% | 9.88% | 16% | 0.55% | Dose/organ (Rattus norvegicus [21]): 0.25%
CN(C)CC[Se]CCN(C)C | 12.2% | 11.36% | 0.54% | – | 9.46% | 2.82% | 3.92% | 5.77% | 5.6% | 11.8% | 15.2% | 4.74% | 0.53% | 0.49% | 0.71% | 2.21% | 12.82% | 14.1% | 15.1% | 0.81% | Dose/organ (Rattus norvegicus [22]): 0.74%; Dose/organ (Rattus norvegicus [21]): 0.49%
C[N+](C)(C)CC[Se]CC[N+](C)(C)C | 3.04% | – | 0.05% | 5.16% | – | – | 2.75% | 0.63% | 6.01% | 9.52% | 5.48% | 0.2% | 0.36% | 0.06% | 0.06% | – | – | – | 5.74% | 0.15% | –
